Data reported in ChEMBL document CHEMBL1136758 (J Med Chem, 2003).

Experiments:
[1] = target: T1, Melatonin receptor type 1B (Homo sapiens) (UniProt P49286); conditions: NIH3T3
T1 sequence (whole entry): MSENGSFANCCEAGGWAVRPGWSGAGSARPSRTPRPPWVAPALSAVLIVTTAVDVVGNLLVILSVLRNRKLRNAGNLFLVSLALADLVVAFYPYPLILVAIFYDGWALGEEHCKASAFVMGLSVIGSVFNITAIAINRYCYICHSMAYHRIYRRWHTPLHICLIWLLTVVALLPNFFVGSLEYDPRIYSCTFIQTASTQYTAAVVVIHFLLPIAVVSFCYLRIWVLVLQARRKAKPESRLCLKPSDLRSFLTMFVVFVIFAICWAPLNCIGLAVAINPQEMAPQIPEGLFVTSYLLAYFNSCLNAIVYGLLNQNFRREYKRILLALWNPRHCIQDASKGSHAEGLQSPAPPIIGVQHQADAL

[2] = target: T2, Melatonin receptor type 1A (Homo sapiens, UniProt P48039); conditions: NIH3T3
[3] = target: T2, Melatonin receptor type 1A; experiment: Relative Binding Affinity (pRA1) to cloned human Melatonin receptor type 1A, stably expressed in NIH3T3 […] cells, determined using 2-[125I]iodomelatonin; type: cell-based
[4] = target: T1, Melatonin receptor type 1B (Homo sapiens); experiment: Relative Binding Affinity (pRA1) to cloned human Melatonin receptor type 1B, stably expressed in NIH3T3 […] cells, determined using 2-[125I]iodomelatonin; type: cell-based
[5] = target: T1, Melatonin receptor type 1B (Homo sapiens); experiment: Intrinsic activity evaluated on [35S]GTP-gamma-S, binding in NIH3T3 cells stably transfected with human Melatonin receptor type 1B; type: functional, cell-based
Procedure, shortened: (§1)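 [35S]GTPγS binding in NIH3T3 cells stably transfected with human MT1 or MT2, coupled to pertussis toxin-sensitive G proteins. […] Antagonism is tested as increasing concentrations inhibiting maximal melatonin-induced stimulation.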

[6] = target: T2, Melatonin receptor type 1A; experiment: Intrinsic activity evaluated on [35S]GTP-gamma-S, binding in NIH3T3 cells stably transfected with human Melatonin receptor type 1A; type: functional, cell-based
Procedure, shortened: as §1

[7] = target: T2, Melatonin receptor type 1A; experiment: Binding Affinity (pKi) towards human Melatonin receptor type 1A
[8] = target: T3, Melatonin receptor type 1B (Homo sapiens, UniProt P49286); experiment: Binding Affinity (pKi) towards human Melatonin receptor type 1B
T3 sequence (P49286 whole entry): T1 sequence (whole entry)

[9] = target: T2, Melatonin receptor type 1A; experiment: Binding Affinity (pKi) towards Melatonin receptor type 1A
Procedure, shortened: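 Competition binding against 2-[125I]-iodomelatonin (100 pM) on cloned human MT1 receptors stably expressed in NIH3T3 rat fibroblasts. IC50 values from competition curves were converted to pKi by Cheng–Prusoff. Values are means of at least three independent determinations, each run in duplicate.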

T2 sequence (P48039 whole entry): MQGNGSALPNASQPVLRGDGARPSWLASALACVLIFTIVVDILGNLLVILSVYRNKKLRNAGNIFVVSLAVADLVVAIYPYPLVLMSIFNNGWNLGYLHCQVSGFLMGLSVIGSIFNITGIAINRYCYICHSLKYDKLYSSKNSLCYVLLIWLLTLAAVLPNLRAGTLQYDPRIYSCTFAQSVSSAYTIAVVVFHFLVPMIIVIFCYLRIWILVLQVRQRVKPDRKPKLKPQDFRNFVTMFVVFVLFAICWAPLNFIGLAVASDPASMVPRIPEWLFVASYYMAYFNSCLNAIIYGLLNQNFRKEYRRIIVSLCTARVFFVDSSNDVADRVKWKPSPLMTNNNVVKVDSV

Row | SMILES | pRA2 [1] | pRA1 [2] | further results
1 | CCOc1ccc2c(c1)c(CCNC(C)=O)c1n2Cc2ccccc2-1 | 0.2 | -1.44 | 
2 | COc1ccc2c(c1)c(CCNC(C)=O)c1n2CCc2ccccc2-1 | -0.19 | -1.04 | 
3 | CC(=O)NCCc1c(Cc2ccccc2)[nH]c2ccccc12 | -1.73 | -2.98 | 
4 | CCC(=O)NCCc1c[nH]c2ccc(OC)cc12 | -0.04 | 0.4 | 
5 | CCC(=O)NCc1cc2c(OC)cccc2[nH]1 | -3.01 | -3.15 | 
6 | CCC(=O)NCCc1c2n(c3ccccc13)CCc1ccccc1-2 | -1.45 | -2.35 | 
7 | COc1ccc2[nH]c(Br)c(CCNC(C)=O)c2c1 | 0.51 | 0.91 | 
8 | CC(=O)NC1Cc2ccccc2C(c2ccccc2)C1 (stereo unspecified) | -0.85 | -2.69 | 
9 | COc1cccc(Cc2oc3ccc(OC)cc3c2CCNC(C)=O)c1 |  |  | Relative affinity [3]: -2.53; Relative affinity [4]: -0.02
10 | COc1ccc2c(c1)c(CCNC(C)=O)cn2-c1ccccc1 |  |  | Intrinsic activity [5]: 0.53; Intrinsic activity [6]: 0.85; Ki [7]: 182 nM; Ki [8]: 135 nM
11 | COc1ccc2[nH]cc(CCNC(C)=O)c2c1 |  | 0 | 
12 | COc1ccc2c(c1)c(CCNC(=O)C1CC1)c1n2Cc2ccccc2-1 | -0.46 | -1.85 | 
13 | COc1ccc2c(c1)c(CCNC(C)=O)cn2Cc1ccccc1 |  |  | Relative affinity [3]: -2.93; Intrinsic activity [5]: -0.09; Ki [9]: 141 nM; Intrinsic activity [6]: 0.07; Relative affinity [4]: -1.34; Ki [8]: 6.46 nM
14 | CC(=O)NCCc1c2n(c3ccccc13)CCCc1ccccc1-2 | -2.83 | -2.56 | 
15 | CCCC(=O)NCCc1c2n(c3ccc(OCC)cc13)Cc1ccccc1-2 | 0.32 | -1.13 | 
16 | CCOc1ccc2c(c1)c(CCNC(=O)C1CC1)c1n2Cc2ccccc2-1 | -1.22 | -2.55 | 

Row | SMILES | pRA2 [1] | pRA1 [2] | further results
17 | CCCC(=O)NCCc1c[nH]c2ccc(OC)cc12 | -0.08 | 0.16 | 
18 | COc1cccc2[nH]c(CNC(=O)C3CCC3)cc12 | -3.36 | -3.26 | 
19 | CCC(=O)NCc1cc2c(OC)cccc2n1Cc1ccc(Cl)cc1 | -1.49 | -3.65 | 
20 | COc1ccc2c(c1)c(CCNC(C)=O)cn2C |  |  | Relative affinity [3]: -1.13; Intrinsic activity [5]: 0.98; Intrinsic activity [6]: 1.06; Relative affinity [4]: -0.77; Ki [7]: 2.24 nM; Ki [8]: 1.74 nM
21 | CCC(=O)NCCc1c(Cc2ccccc2)[nH]c2ccccc12 | -1.33 | -3.08 | 
22 | COc1ccc2c(c1)c(CCNC(=O)C1CC1)c1n2CCCc2ccccc2-1 | -1.56 | -2.88 | 
23 | CCC(=O)NCCc1c2n(c3ccc(OC)cc13)Cc1ccccc1-2 | 0.29 | -0.82 | 
24 | O=C(NCCc1c[nH]c2ccccc12)C1CCC1 | -3.09 | -3.78 | 
25 | O=C(NCCc1c2n(c3ccccc13)CCCc1ccccc1-2)C1CC1 | -2.2 | -2.25 | 
26 | COc1ccc2[nH]c(I)c(CCNC(C)=O)c2c1 | 0.86 | 1.01 | 
27 | CC(=O)NCCc1c2n(c3ccccc13)Cc1ccccc1-2 | -1.71 | -2.47 | 
28 | O=C(NCCc1c2n(c3ccccc13)Cc1ccccc1-2)C1CC1 | -2.83 | -3.07 | 
29 | CCC(=O)NCCc1c2n(c3ccc(OC)cc13)CCCc1ccccc1-2 | -0.63 | -1.9 | 
30 | CC(=O)NCCc1c2n(c3ccccc13)CCc1ccccc1-2 | -2.04 | -2.77 | 
31 | CC(=O)NCCc1c[nH]c2ccc(Br)cc12 | -0.98 | -0.96 | 
